Scp-1 inhibitor: inhibitors of human Scp-1 phosphatase; hit rate 0.88% among 340,000; inhibition, % at 20 µM; Recombinant Scp1, phosphopeptide, malachite green phosphate absorbance; AID 493091;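 active = inhibition above about 50% at 20 µM, limit read from the data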
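Assay system: SCP-1 catalytic fragment, aa 76-261 | Buffer or medium: Tris acetate buffer pH 5.5 with MgCl2 and Tween-20 | Compound: One concentration, 20 µM, with 1.0% DMSO | Also added: Phospho 17-mer peptide substrate | Signal: Absorbance at 630 nm | Incubation: 45 min enzyme reaction at room temperature | Measure: % inhibition of SCP-1 phosphate liberation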
STEP inh: inhibitors of human striatal-enriched phosphatase STEP. P54829. recombinant STEP, OMFP fluorogenic substrate, fluorescence. inhibition, % at 20 µM. hit rate 0.25% among 360,000;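 active = inhibition at 20 µM, scaled per plate between control wells, above about 37%, limit read from the data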
Target sequence (P54829 whole entry, looked up): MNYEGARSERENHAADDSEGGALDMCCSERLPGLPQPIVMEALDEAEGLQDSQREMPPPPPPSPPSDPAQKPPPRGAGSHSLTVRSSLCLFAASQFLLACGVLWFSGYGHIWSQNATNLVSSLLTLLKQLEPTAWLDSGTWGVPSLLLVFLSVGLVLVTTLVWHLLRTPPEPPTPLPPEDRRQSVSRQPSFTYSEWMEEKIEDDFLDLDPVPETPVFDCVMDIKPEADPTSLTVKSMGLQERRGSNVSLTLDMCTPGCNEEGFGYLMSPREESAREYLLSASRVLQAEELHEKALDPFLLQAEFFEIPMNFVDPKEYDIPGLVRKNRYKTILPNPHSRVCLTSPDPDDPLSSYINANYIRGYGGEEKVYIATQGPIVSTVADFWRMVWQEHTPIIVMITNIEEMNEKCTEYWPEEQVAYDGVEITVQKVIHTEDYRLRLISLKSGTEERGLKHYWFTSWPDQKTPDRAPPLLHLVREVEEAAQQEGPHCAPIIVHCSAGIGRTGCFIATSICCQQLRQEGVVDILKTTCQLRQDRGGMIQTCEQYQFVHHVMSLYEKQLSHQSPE
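Also added – OMFP at 25 µM · Test system – STEP tyrosine phosphatase · Technique – FITC-channel fluorescence of OMFP product · Schedule – 20 min at room temperature, dark · Evaluation – control-normalized % inhibition with plate pattern correction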
DNMT1 inh: DNMT1 (human) enzyme inhibition | inhibition (reported as % activation of signal), % at 10 µM | AID 588458 | DNMT1 molecular beacon, Hinp1I cleavage, fluorescence | hit rate 0.83% among 360,000 | P26358; in the data active = inhibition above about 50%
LMPTP inh: blocks human LMPTP phosphatase | P24666 | AID 651560 | hit rate 0.22% among 360,000 | inhibition, % at 20 µM | recombinant LMPTP-A, OMFP fluorogenic substrate, fluorescence intensity;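 active = compounds that cut the enzyme signal by at least half of the control window in the single-dose screen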
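Assay system: LMPTP-A phosphatase enzyme | Input: 0.625 nM enzyme | Also added: Fluorogenic phosphatase substrate OMFP at 400 µM final | Compound dosing: One test concentration per compound, 20 µM, with 3% DMSO overall | Schedule: 50 min enzyme reaction at room temperature, protected from light | Signal: Fluorescence intensity | Benchmarks: no-enzyme and uninhibited controls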
SUMO1 PPI mod: alters human SUMO1 binding to SIM partners; SUMO1 binding to a labelled peptide, TR-FRET, 1 h; inhibition, % at 20 µM; hit rate 0.33% among 360,000; AID 602429; in the data active = inhibition above about 37%
Target sequence (P63165 whole entry, looked up): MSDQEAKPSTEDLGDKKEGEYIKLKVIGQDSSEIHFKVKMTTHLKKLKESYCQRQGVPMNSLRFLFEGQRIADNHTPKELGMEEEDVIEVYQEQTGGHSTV
Scp1 confirm: Scp-1 (human) inhibition, single-dose confirmed. shares compounds with Scp-1 inhibitor. recombinant SCP-1 catalytic domain, phosphate release, malachite green absorbance. inhibition, % at 20 µM. hit rate 61% among 2,500
Scp-1 MG ctr: interferes with malachite green readout, flagging false Scp-1 hits. shares compounds with Scp-1 inhibitor. Colorimetric interference counterscreen, malachite green absorbance 630 nm. apparent inhibition (interference), % at 20 µM. 2,500 tested, under 10 active;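 note: compounds added after enzyme reaction finished so only phosphate colour detection is probed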
Scp-1 Tm shift: Scp-1 (human) binding by thermal shift. Recombinant SCP1, Sypro Orange thermal shift Tm. hit rate 25% among 1,500. thermal shift relative to vanadate control, % at 40 µM. AID 540329. shares compounds with Scp-1 inhibitor;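 active = substances whose mean melting-temperature shift, as a percentage of the reference inhibitor's shift, reaches about 5.3%, limit read from the data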
DNMT1 confirm: confirmation of human DNMT1 inhibitors. shares compounds with DNMT1 inh. DNMT1 molecular beacon HinP1I cleavage, fluorescence. inhibition, % at 10 µM. hit rate 8% among 2,300. AID 602385;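 active = average inhibition of at least 30% in the single-concentration confirmation test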
Beacon interf: counter-screen for DNMT1 inhibitors: spectral interference | shares compounds with DNMT1 inh | DNMT1 molecular beacon spectral interference counterscreen, fluorescence 485/520 | activation (fluorescence interference), % at 10 µM | hit rate 1% among 2,300 | AID 602387;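 active = activation of at least 30% at 10 µM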;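 note: DNMT1 catalytic domain with a HinP1I cleavage step and a FAM/dabcyl DNA beacon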
Of the large screens only hits and unclear results are named; the others gave an inactive call (follow-up assays come after a bar, where shown). This is a sample that favours compounds with a hit; in the whole collection about 1.7% have one here.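 Rule for the calls, unless noted: active = inhibition of at least 30% at 20 µM; inactive = the rest.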

Cc1cc(C(=O)O)ccc1-n1c(C)cc(C=C2C(=O)c3ccccc3C2=O)c1C	none
N#Cc1ccc(NC(=O)COC(=O)CCc2nc3ccccc3c(=O)[nH]2)cc1	none
Cc1sc2ncnc(SCC(=O)NC(=O)NCc3ccco3)c2c1C	Scp-1 inhibitor 57, DNMT1 inh 69 | Scp1 confirm 49 | Scp-1 MG ctr inactive | Scp-1 Tm shift inactive | DNMT1 confirm inactive | Beacon interf inactive
Cc1ccc(S(=O)(=O)N2Cc3ccccc3CC2C(=O)Nc2ccc3c(c2)OCO3)cc1 (centres undefined)	Scp-1 inhibitor 70.0, DNMT1 inh 66.5 | Scp1 confirm 56.6 | Scp-1 MG ctr inactive | Scp-1 Tm shift inactive | DNMT1 confirm inactive | Beacon interf inactive
CC(=O)Nc1ccc2c(COC(=O)CC3Sc4ccccc4NC3=O)cc(=O)oc2c1 (centres undefined)	Scp-1 inhibitor 57, DNMT1 inh 60 | Scp1 confirm 70 | Scp-1 MG ctr inactive | Scp-1 Tm shift inactive | DNMT1 confirm inactive | Beacon interf inactive
S=C(c1ccc(Cl)cc1)N1CCN(Cc2ccccc2)CC1	none
Cc1ccc(C(C#N)=Cc2ccc3c(c2)OCO3)cc1	none (no result: Scp-1 inhibitor)
CCOC(=O)CN1C(=O)S/C(=C\c2ccc(-c3ccc(C(=O)O)c(Cl)c3)o2)C1=O	Scp-1 inhibitor 90, STEP inh 90, DNMT1 inh 65 | Scp1 confirm 59 | Scp-1 MG ctr inactive | Scp-1 Tm shift 12 | DNMT1 confirm inactive | Beacon interf inactive
Cc1ccccc1Oc1ncnc2oc(-c3ccccc3)cc12	none
Cc1cc(NC(=O)CCC(=O)N(Cc2ccc(F)cc2)C(C(=O)NC2CCCC2)c2ccco2)no1 (centres undefined)	none
CCCSc1nc(C)c(-c2csc(C(C#N)=C3CCCC3)n2)cc1C#N	Scp-1 inhibitor 57, DNMT1 inh 92 | Scp1 confirm 60 | Scp-1 MG ctr inactive | Scp-1 Tm shift inactive | DNMT1 confirm inactive | Beacon interf inactive
O=C(COC(=O)c1cccc(Br)c1)NCc1ccco1	Scp-1 inhibitor 56, DNMT1 inh 87 | Scp1 confirm 53 | Scp-1 MG ctr inactive | Scp-1 Tm shift inactive | DNMT1 confirm inactive | Beacon interf inactive
O=C(Nc1nc2ccccc2s1)c1ccc(Cl)s1	none
CC(C)c1ccc(NC(=O)C2CC(=O)N(C(C)C)C2)cc1 (centres undefined)	none | Scp1 confirm inactive | Scp-1 MG ctr inactive
CC(c1ccccc1)N1C(=O)c2cccnc2C1=O (centres undefined)	none
COCCNc1nc(NCCN2CCNC2=O)c2sc(-c3ccccc3)cc2n1	none (no result: Scp-1 inhibitor)
C[C@H]1CN([C@@H](C)CO)S(=O)(=O)c2ccc(-c3cncnc3)cc2O[C@H]1CN(C)C(=O)NC1CCCC1	none (no result: Scp-1 inhibitor)
COC(=O)N/N=C/c1ccc(OC(=O)/C=C/c2ccco2)cc1	Scp-1 inhibitor 56, DNMT1 inh 53 | Scp1 confirm inactive | Scp-1 MG ctr inactive | DNMT1 confirm inactive | Beacon interf inactive
N=C1/C(=C/c2ccc(Br)o2)C(=O)N=C2SC(CC(=O)N3CCCC3)=NN12	Scp-1 inhibitor 87.9, DNMT1 inh 66.5, SUMO1 PPI mod 57.2 | Scp1 confirm 58.0 | Scp-1 MG ctr inactive | Scp-1 Tm shift 8.1 | DNMT1 confirm inactive | Beacon interf inactive
O=C(O)C(C(=O)/C=C/c1ccco1)=C1SCCS1	Scp-1 inhibitor 55, DNMT1 inh 96 | Scp1 confirm 63 | Scp-1 MG ctr inactive | Scp-1 Tm shift inactive | DNMT1 confirm inactive | Beacon interf inactive
CCc1ccc(OCC(=O)N/N=C\c2ccco2)c([N+](=O)[O-])c1	Scp-1 inhibitor 80, DNMT1 inh 81 | Scp1 confirm 47 | Scp-1 MG ctr inactive | Scp-1 Tm shift inactive | DNMT1 confirm inactive | Beacon interf inactive
O=C(O)CCCCCNC(=O)/C=C/c1ccco1	none
O=C(COC(=O)/C=C/c1ccco1)Nc1ncc(C(F)(F)F)cc1Cl	Scp-1 inhibitor 76, DNMT1 inh 71 | Scp1 confirm 56 | Scp-1 MG ctr inactive | Scp-1 Tm shift 6.1 | DNMT1 confirm inactive | Beacon interf inactive
O=C(Nc1cccc(-c2csc(Nc3ccccc3)n2)c1)c1ccccc1	none
Cc1ccccc1NC(=O)Cn1c(O)c(N=NC(=O)c2ccccc2O)c2ccccc21	Scp-1 inhibitor 94, STEP inh 48, DNMT1 inh 91 | Scp1 confirm 77 | Scp-1 MG ctr inactive | Scp-1 Tm shift inactive | DNMT1 confirm inactive | Beacon interf inactive
NN1C(=O)c2cccc3c(C(=O)O)ccc(c23)C1=O	none
C/C(=N/NC(=O)CSc1nc2ccccc2s1)c1ccncc1	none
CCCc1nc2sc3ccccc3c(=O)c2c(=O)n1Cc1ccco1	Scp-1 inhibitor 68, DNMT1 inh 76 | Scp1 confirm 54 | Scp-1 MG ctr inactive | Scp-1 Tm shift inactive | DNMT1 confirm inactive | Beacon interf inactive
Cc1ccc(/C=c2\sc3nc(-c4ccccc4Br)nn3c2=O)o1	Scp-1 inhibitor 92, DNMT1 inh 104 | Scp1 confirm 61 | Scp-1 MG ctr inactive | Scp-1 Tm shift 9.2 | DNMT1 confirm inactive | Beacon interf inactive
COc1ccc(-n2c(SCC(=O)N3CCc4ccccc43)nnc2-c2c[nH]c3ccccc23)cc1	DNMT1 inh 67 | DNMT1 confirm inactive | Beacon interf inactive
O=C(CCS(=O)(=O)c1ccc(Cl)cc1)Nc1ccccc1Br	none
CCc1ccccc1NC(=O)COc1ccc2oc(-c3ccc(OC)cc3)cc(=O)c2c1	Scp-1 inhibitor 73.6, DNMT1 inh 67.7 | Scp1 confirm 59.1 | Scp-1 MG ctr inactive | Scp-1 Tm shift inactive | DNMT1 confirm inactive | Beacon interf inactive
COc1ccccc1/C=C/C=N/n1c(-c2n[nH]c3c2CCC3)n[nH]c1=S	none
Cc1cccc2sc(NC(=O)C3CCN(S(=O)(=O)c4cc([N+](=O)[O-])ccc4Cl)CC3)nc12	Scp-1 inhibitor 79.6, DNMT1 inh 56.9 | Scp1 confirm 53.8 | Scp-1 MG ctr inactive | Scp-1 Tm shift 11.7 | DNMT1 confirm inactive | Beacon interf inactive
COc1ccc(NC(=O)CN(C)C(=O)c2cc3c(s2)CCCCC3)cc1	none
O=C(Cc1coc2cc3c(cc12)CCC3)OCc1cc(=O)n2c(n1)sc1ccccc12	Scp-1 inhibitor 63.3, DNMT1 inh 84.8 | Scp1 confirm 51.3 | Scp-1 MG ctr inactive | Scp-1 Tm shift 6.3 | DNMT1 confirm inactive | Beacon interf inactive
COc1ccc(SC[C@H](Cc2ccccc2)N2CC[C@@H](C)CCC2=O)cc1	none

Screening results: PubChem, Sanford-Burnham Center for Chemical Genomics
